The source made the active and inactive calls. The calls are words filed in the database; no cut-off is given here.

The target in data set [1] is Splicing factor 3B subunit 1 (Homo sapiens) (UniProt O75533). Description: Binding affinity to SAP155 in human GM18453 cells harboring NPC1 mutant assessed as restoration of cholesterol trafficking at 50 nM after 48 hrs by filipin-staining based fluorescence microscopic analysis. Type of data set: cell-based. The method, boiled down:
(§1)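 GM18453 NPC1-mutant fibroblasts were exposed for 48 h to 1 nM–5 μM compound, with DMSO vehicle and SAHA (5 μM) positive control. Cells were fixed, stained with filipin for unesterified cholesterol, and imaged by automated fluorescence microscopy. Filipin area sum per cell count was taken from four images per condition across four independent replicates.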

Data set [2] has the same target. As to the kind of experiment: Binding affinity to SAP155 in human GM18407 cells harboring NPC1 R404Q/M1142T mutant assessed as restoration of cholesterol trafficking at 0.001 to 5 uM after 48 hrs by filipin-staining based fluorescence microscopic analysis. It is filed as cell-based.
Data set [3] shares this target. As to the kind of experiment: Binding affinity to SAP155 in human GM18453 cells harboring NPC1 mutant assessed as increase in 250 kDa NPC1 protein expression at 50 nM pretreated for 48 hrs followed by endoglycosidase H addition and measured after overnight incubation by Western blot analysis. Type of data set: cell-based. The method, boiled down:
(§2)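 GM18453 fibroblasts were exposed 48 h to 50 nM compound, SAHA 5 μM or DMSO 0.1%. 25 μg lysate was denatured 10 min at 65°C, digested with Endo H (1000 U) about 18 h at 37°C, then run on SDS-PAGE. Blots were probed with rabbit anti-NPC1. Isoforms were quantified by densitometry against DMSO control across four independent experiments.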

Data set [4] can be described thus: Protein binding in human plasma. Type of data set: ADME, cell-free.
A short description of data set [5]: Mean residence time in ICR mouse at 2 mg/kg by LC-MS/MS analysis. It is filed as ADME, organism-based. To be noted: in vivo.
Data set [6] has as its target Splicing factor 3B subunit 1 (Homo sapiens) (UniProt O75533). As to the kind of experiment: Binding affinity to SAP155 in human GM18453 cells harboring NPC1 mutant assessed as increase in 100 kDa NPC1 protein expression at 50 nM measured after 48 hrs by Western blot analysis. It is filed as cell-based. The method, boiled down:
(§3)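 GM18453 fibroblasts were treated 48 h at 37°C, 5% CO2 with 50 nM compound, SAHA 5 μM or DMSO 0.1% v/v, then lysed in RIPA with protease inhibitors. 25–50 μg protein was run on 4–20% SDS-PAGE, blotted to PVDF and probed with rabbit polyclonal C-terminal anti-NPC1 (1:1000, overnight, 4°C). Detection used HRP anti-rabbit and ECL film.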

A short description of data set [7]: Cytotoxicity against human GM18453 cells harboring NPC1 mutant assessed as effect on cell shape at 5 uM. It is filed as cell-based. The method in brief:
as §1

The target of data set [8] is Splicing factor 3B subunit 1 (Homo sapiens) (UniProt O75533). Description: Binding affinity to SAP155 in human GM18453 cells harboring NPC1 mutant assessed as increase in 180 kDa NPC1 protein expression at 50 nM pretreated for 48 hrs followed by PNGaseF addition and measured after overnight incubation by Western blot analysis. It is filed as cell-based. The method in brief: (§4)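 After 48 h exposure of GM18453 fibroblasts to 50 nM compound (controls SAHA 5 μM, DMSO 0.1%), 25 μg lysate with SDS, DTT and Tris-HCl pH 8 was digested with PNGase F (1000 U) about 18 h at 37°C. Samples were immunoblotted with rabbit anti-NPC1, and isoforms were quantified by densitometry over four independent experiments.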
Chain of Splicing factor 3B subunit 1 (Homo sapiens) (O75533 whole entry, canonical isoform): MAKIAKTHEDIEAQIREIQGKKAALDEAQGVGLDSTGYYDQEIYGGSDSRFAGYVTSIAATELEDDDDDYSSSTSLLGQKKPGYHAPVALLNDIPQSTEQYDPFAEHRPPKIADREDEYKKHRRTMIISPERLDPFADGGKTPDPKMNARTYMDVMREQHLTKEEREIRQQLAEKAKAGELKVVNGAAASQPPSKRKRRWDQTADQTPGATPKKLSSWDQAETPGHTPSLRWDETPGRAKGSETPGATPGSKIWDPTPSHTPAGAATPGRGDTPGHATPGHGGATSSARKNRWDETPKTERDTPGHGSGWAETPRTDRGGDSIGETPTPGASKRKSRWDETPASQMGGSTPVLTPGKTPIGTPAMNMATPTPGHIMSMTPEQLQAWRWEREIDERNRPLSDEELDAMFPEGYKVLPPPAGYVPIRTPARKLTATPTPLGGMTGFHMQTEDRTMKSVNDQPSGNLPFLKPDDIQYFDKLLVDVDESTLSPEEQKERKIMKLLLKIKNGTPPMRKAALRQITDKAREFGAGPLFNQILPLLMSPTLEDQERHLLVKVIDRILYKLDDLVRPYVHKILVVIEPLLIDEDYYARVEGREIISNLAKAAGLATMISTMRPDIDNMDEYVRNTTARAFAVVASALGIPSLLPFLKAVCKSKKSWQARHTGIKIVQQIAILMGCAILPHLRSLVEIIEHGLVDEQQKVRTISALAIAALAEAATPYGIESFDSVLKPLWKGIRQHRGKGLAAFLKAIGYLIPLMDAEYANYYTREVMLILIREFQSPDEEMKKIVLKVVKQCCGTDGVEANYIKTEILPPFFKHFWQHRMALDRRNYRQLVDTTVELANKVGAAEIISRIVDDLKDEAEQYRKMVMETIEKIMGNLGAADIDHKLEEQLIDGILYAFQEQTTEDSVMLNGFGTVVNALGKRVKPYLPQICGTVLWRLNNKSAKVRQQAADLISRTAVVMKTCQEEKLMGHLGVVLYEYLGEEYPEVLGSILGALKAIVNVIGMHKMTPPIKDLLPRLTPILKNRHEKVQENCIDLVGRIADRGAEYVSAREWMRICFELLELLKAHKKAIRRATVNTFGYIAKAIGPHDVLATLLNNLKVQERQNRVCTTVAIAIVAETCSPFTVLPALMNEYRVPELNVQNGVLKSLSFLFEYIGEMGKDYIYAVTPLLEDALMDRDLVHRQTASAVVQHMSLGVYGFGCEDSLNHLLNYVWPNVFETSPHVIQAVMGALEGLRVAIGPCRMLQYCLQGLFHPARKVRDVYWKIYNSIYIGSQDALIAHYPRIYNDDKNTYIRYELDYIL

The nature of data set [9]: Aqueous solubility of the compound in HBSS solution. To be noted: buffer. Type of data set: physicochemical.
Data set [10] in a line: Aqueous solubility of the compound in pH 7.4 buffer. It is filed as physicochemical.
Data set [11] is described as follows: Stability in human liver microsomes. It is filed as ADME, microsome.
Data set [12] addresses Splicing factor 3B subunit 1 (Homo sapiens) (UniProt O75533). Description: Binding affinity to SAP155 in human GM18453 cells harboring NPC1 mutant assessed as increase in 100 kDa NPC1 protein expression at 50 nM pretreated for 48 hrs followed by endoglycosidase H addition and measured after overnight incubation by Western blot analysis relative to control. It is filed as cell-based. The method in brief:
as §2

For data set [13] the target is unchanged. Description: Binding affinity to SAP155 in human GM18453 cells harboring NPC1 mutant assessed as increase in 180 kDa NPC1 protein expression at 50 nM pretreated for 48 hrs followed by endoglycosidase H addition and measured after overnight incubation by Western blot analysis. Type of data set: cell-based. The method in brief:
as §2

For data set [14] the target is unchanged. Description: Binding affinity to SAP155 in human GM18453 cells harboring NPC1 mutant assessed as increase in 120 kDa NPC1 protein expression at 50 nM measured after 48 hrs by Western blot analysis. Type of data set: cell-based. The method, boiled down: as §3
Data set [15] is described as follows: Stability in mouse liver microsomes. Type of data set: ADME, microsome.
Data set [16] has as its target Splicing factor 3B subunit 1 (Homo sapiens) (UniProt O75533). Description: Binding affinity to SAP155 in human GM18453 cells harboring NPC1 mutant assessed as increase in 180 kDa NPC1 protein expression at 50 nM measured after 48 hrs by Western blot analysis. Type of data set: cell-based. The method in brief: as §3
Data set [17] is described as follows: Cytotoxicity against human GM18453 cells harboring NPC1 mutant assessed as effect on nuclei shape at 5 uM. It is filed as cell-based. The method, boiled down:
as §1

Data set [18] in a line: Protein binding in mouse plasma. It is filed as ADME, cell-free.
The target in data set [19] is Splicing factor 3B subunit 1 (Homo sapiens) (UniProt O75533). As to the kind of experiment: Binding affinity to SAP155 in human GM18453 cells harboring NPC1 mutant assessed as increase in 120 kDa NPC1 protein expression at 50 nM pretreated for 48 hrs followed by PNGaseF addition and measured after overnight incubation by Western blot analysis. Type of data set: cell-based. The method, boiled down: as §4

Data set [20] can be described thus: Permeability in human Caco2 cells. Type of data set: ADME, cell-based. To be noted: caco-2.

`COC(=O)C[C@H]1CC[C@H](C)[C@@H](/C(C)=C/C=C/[C@@H](C)C[C@@]2(C)O[C@@H]2[C@H](C)[C@@H](OC)C(C)=O)O1`: the outcome in data set [1] was Active. The outcome in data set [2] was inactive.

Regarding `CO[C@H]([C@@H](C)[C@H]1O[C@]1(C)C[C@H](C)/C=C/C=C(\C)[C@H]1O[C@@H](CC(=O)O)CC[C@@H]1C)[C@@H](C)O`, the result in data set [1], in data set [6], in [14], in [16] and in [19] was Active. Besides, the outcome in [2], in data set [3], in data set [8] and in data set [13] was inactive. Also, the PB result in data set [4] and in data set [18] was “Active” each time. The compound also showed an MRT in [5] of 4.53 h. Moreover, the Activity entry in data set [7] and in [17] was “Toxic” throughout. The solubility entry in data set [9] and in data set [10] was “Soluble” in each case. The Stability entry in [11] and in data set [15] was “Stable” in each case. For the same compound, the fold change (FC) in data set [12] turned out to be 1.5. Further, the permeability result in [20] is recorded as “Permeable”.

As to `COC(=O)C[C@H]1CC[C@H](C)[C@@H](/C(C)=C/C=C/[C@@H](C)C[C@@]2(C)O[C@@H]2[C@H](C)[C@@H](OC)[C@@H](C)O)O1`, the outcome in data set [1] was Active. Moreover, the result in data set [2] was inactive.

As to `COC(=O)C[C@H]1CC[C@H](C)[C@@H](/C(C)=C/C=C/[C@@H](C)C[C@@]2(C)O[C@@H]2[C@H](C)[C@@H](OC)[C@@H](C)OC(C)=O)O1`, the outcome in [1] was Active. In addition, the outcome in data set [2] was inactive.

For the origin of these results see ChEMBL document CHEMBL4196188, “GEX1A, a Polyketide from Streptomyces chromofuscus, Corrects the Cellular Defects Associated with Niemann-Pick Type C1 in Human Fibroblasts” (J Nat Prod, 2018).
